In experiment [1] the test system is Staphylococcus aureus. Kind of experiment: microbe, parasite or virus in culture. Particulars: DSM 1182.
In the next experiment the test system is MCF7. As to the kind of experiment: Antiproliferative activity against human MCF7 cells after 5 days by MTT assay. Particulars: MCF7, 120 h. Type of experiment: functional, cell-based. In short, it runs like this:
(§1)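 Serial dilution in 96-well tissue-culture plates starting from 3.0 μL of 1 mg/mL stock. L929 grown in DMEM; MCF-7 and A431 in RPMI; each with 10% FBS. Incubation at 37 °C under 5% CO2 for 5 days. Methanol as negative control, epothilone A as positive control. IC50 in μM.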
For orientation: Formazan colour is commonly taken as a measure of viable cells.

For experiment [2], the system named is Staphylococcus aureus. Kind of experiment: Antimicrobial activity against Methicillin-resistant Staphylococcus aureus DSM 1182 at 20 uL of 1 mg/ml compound solution after 24 to 48 hrs by serial dilution method. Type of experiment: functional.
In another experiment the test system is Bacillus subtilis. As to the kind of experiment: Antimicrobial activity against Bacillus subtilis DSM 10 after 24 to 48 hrs by serial dilution method. Type of experiment: functional.
The subject of another experiment is A-431. Kind of experiment: Antiproliferative activity against human A431 cells after 5 days by MTT assay. The experiment is classed as functional, cell-based. Particulars: A-431, 120 h. In outline:
as §1

Experiment [3] has as its system Staphylococcus aureus. Particulars: DSM 1182.
The subject of a further experiment is L929. Kind of experiment: Antiproliferative activity against mouse L929 cells after 5 days by MTT assay. The experiment is classed as functional, cell-based. Particulars: L929, 120 h. In short, it runs like this:
as §1

Experiment [4] relates to Staphylococcus aureus. As to the kind of experiment: Antimicrobial activity against Staphylococcus aureus DSM 346 at 20 uL of 1 mg/ml compound solution after 24 to 48 hrs by serial dilution method. The experiment is classed as functional.
The test system of experiment [5] is Staphylococcus aureus. Kind of experiment: Antimicrobial activity against Staphylococcus aureus DSM 346 at 2 uL of 1 mg/ml compound solution after 24 to 48 hrs by serial dilution method. Type of experiment: functional.
The next experiment relates to HUVEC. As to the kind of experiment: Antiproliferative activity against HUVEC after 5 days by MTT assay. Type of experiment: functional, cell-based. Particulars: Homo sapiens, 120 h.

Converted amounts (≈) assume the structure as drawn. The source made the active and inactive calls. No cut-off for these calls is given here.

Turning to `CN[C@H](CC(C)C)C(=O)N[C@H]1C(=O)N[C@@H](CC(N)=O)C(=O)N[C@H]2C(=O)N[C@H]3C(=O)N[C@H](C(=O)N[C@H](C(=O)O)c4cc(O)cc(O)c4-c4cc3ccc4O)[C@H](O)c3ccc(c(Cl)c3)Oc3cc2cc(c3O[C@@H]2O[C@H](CO)[C@@H](O)[C@H](O)[C@H]2O[C@H]2C[C@](C)(N)[C@H](O)[C@H](C)O2)Oc2ccc(cc2Cl)[C@H]1O` [VANCOMYCIN], in the experiment on Staphylococcus aureus [1], the MIC was determined as 1.6 µg/mL (≈ 1.1 µM).
On to `CC(C)C1=C2[C@H]3CC[C@@H]4CO[C@@]5(O)[C@H](O)CO[C@H]6O[C@@H]([C@@H]4[C@]65O)[C@]3(C)CC[C@@]2(C)CC1`, for which the IC50 (as a rule, the point on the concentration scale where inhibition reaches its midpoint) came out at 2.3 µM in the experiment with MCF7, 5.8 µM in the experiment on A-431, 17.3 µM with L929 and 4.8 µM in the experiment with HUVEC. Also, the MIC with Staphylococcus aureus [2] turned out to be 17.9 µM (≈ 7.78 µg/mL); against Bacillus subtilis, 76.7 µM (≈ 33.3 µg/mL); in the experiment with Staphylococcus aureus [4], 17.9 µM; against Staphylococcus aureus [5], 6.6 µg/mL (≈ 15.2 µM). Further, in the experiment on Staphylococcus aureus [3], the MIC result was “inactive”.
On to `CC(C)C1=C2[C@H]3CC[C@@H]4[C@@H]5O[C@]6(O)[C@@]7(O)[C@@H](OC[C@]6(O)O5)O[C@@H]([C@@H]47)[C@]3(C)CC[C@@]2(C)CC1`, for which the IC50 in the experiment on MCF7 came out at 2 µM; in the experiment with A-431 it was 4.9 µM; in the experiment with L929, 16.1 µM; with HUVEC, 3.6 µM. Also, the MIC with Staphylococcus aureus [2] came out at 140 µM (≈ 62.8 µg/mL); against Bacillus subtilis, 37.4 µM (≈ 16.8 µg/mL); against Staphylococcus aureus [4] it was 15.7 µg/mL. In addition, the MIC entry in the experiment with Staphylococcus aureus [3] and with Staphylococcus aureus [5] was “inactive” in each case.

The values are drawn from ChEMBL document CHEMBL4477192, “Laxitextines A and B, Cyathane Xylosides from the Tropical Fungus Laxitextum incrustatum” (J Nat Prod, 2016).
